{"source": "ChEMBL document CHEMBL2311339", "about": "“Identification of GZD824 as an orally bioavailable inhibitor that targets phosphorylated and nonphosphorylated breakpoint cluster region-Abelson (Bcr-Abl) kinase and overcomes clinically acquired mutation-induced resistance against imatinib” (J Med Chem, 2013)", "key": {"[1]": {"assay": "Antitumor activity against mouse BA/F3 cells expressing BCR-ABL T315I mutant allografted in SCID mouse assessed as increase in median survival at 10 mg/kg/day, po qd for 10 days", "assay_type": "functional, BaF3", "procedure,_shortened": "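Ba/F3 Bcr-Abl T315I cells stably carrying firefly luciferase, in saline, were injected i.v. into SCID nude mice (2 × 10^6 cells/0.1 mL). Imaging began 5−7 days later: i.p. D-luciferin, halothane anaesthesia, images after 5 min. Mice were randomised by signal and dosed by oral gavage once daily for 10 days (5, 10, 20 mg/kg/day; imatinib 100 mg/kg; vehicle). Luminescence was quantified; survival by Kaplan−Meier with log-rank test.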"}, "BaF3 [2]": {"test_system": "BaF3", "assay": "Antitumor activity against mouse BA/F3 cells expressing BCR-ABL F317L mutant allografted in po dosed SCID mouse assessed as reduction of hepatosplenomegaly administered qd for 14 days", "assay_type": "functional, organism-based"}, "BaF3 [3]": {"test_system": "BaF3", "assay": "Antitumor activity against mouse BA/F3 cells expressing BCR-ABL E255K mutant allografted in po dosed SCID mouse assessed as reduction of hepatosplenomegaly administered qd for 14 days", "assay_type": "functional, organism-based"}, "BaF3 [4]": {"test_system": "BaF3", "assay": "Antitumor activity against mouse BA/F3 cells expressing BCR-ABL G250E mutant allografted in po dosed SCID mouse assessed as reduction of hepatosplenomegaly administered qd for 14 days", "assay_type": "functional, organism-based"}, "KU812": {"test_system": "KU812", "assay": "Antitumor activity against human KU812 cells xenografted in mouse assessed as induction of tumor regression at 1 mg/kg, po qd for 14 days", "assay_type": "functional, organism-based", "design": "dose 1 mg/kg"}, "K562 [5]": {"test_system": "K562", "assay": "Antitumor activity against human K562 cells xenografted in mouse assessed as inhibition of tumor growth at 1 mg/kg, po qd for 14 days", "assay_type": "functional", "conditions": "K562, 336 h, read-out: TGI", "procedure,_shortened": "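K562 cells in normal saline (2.5 × 10^7 cells/mL, 0.2 mL) injected subcutaneously into right flank; mice randomized when mean tumor volume reached 100−200 mm3. Dosing once daily by oral gavage for 14 consecutive days in 1% DMSO, 22.5% Cremophor, 7.5% ethanol, 69% saline. Tumor volume (L × W2/2) and body weight every 2 days; n = 10/group; unpaired Student's t test vs vehicle.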"}, "K562 [6]": {"test_system": "K562", "assay": "Antitumor activity against human K562 cells xenografted in mouse assessed as reduction in tumor size at 2 to 10 mg/kg, po qd for 2 days", "assay_type": "functional, organism-based"}, "[7]": {"assay": "Plasma concentration in rat after 12 hrs", "assay_type": "ADME", "procedure,_shortened": "(§1)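 Bismesylate salt given to rats as a single iv dose of 5 mg/kg or a single oral dose of 25 mg/kg. Plasma drug levels were followed over time to derive the PK parameters. The 12 h and 24 h plasma levels come from the oral 25 mg/kg dose.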"}, "Rattus norvegicus": {"test_system": "Rattus norvegicus", "assay": "Volume of distribution at steady state in rat at 25 mg/kg, po", "assay_type": "ADME, organism-based", "design": "dose 25 mg/kg, route oral", "conditions": "in vivo", "procedure,_shortened": "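Test compound given to rats as its bismesylate salt in a single dose, 5 mg/kg iv or 25 mg/kg by mouth. Plasma drug levels were monitored after dosing, and PK parameters including Vss were reported per route.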"}, "[8]": {"assay": "Mean residence time in rat at 25 mg/kg, po", "assay_type": "ADME, organism-based", "design": "dose 25 mg/kg, route oral", "conditions": "in vivo", "procedure,_shortened": "as §1"}, "[9]": {"assay": "Apparent permeability from basolateral to apical side in human Caco2 cells by LC-MS/MS analysis", "assay_type": "ADME, cell-based", "conditions": "Caco-2"}, "Cytochrome P450 3A4": {"target": "Cytochrome P450 3A4 (Homo sapiens, UniProt P08684)", "sequence (P08684 whole entry)": "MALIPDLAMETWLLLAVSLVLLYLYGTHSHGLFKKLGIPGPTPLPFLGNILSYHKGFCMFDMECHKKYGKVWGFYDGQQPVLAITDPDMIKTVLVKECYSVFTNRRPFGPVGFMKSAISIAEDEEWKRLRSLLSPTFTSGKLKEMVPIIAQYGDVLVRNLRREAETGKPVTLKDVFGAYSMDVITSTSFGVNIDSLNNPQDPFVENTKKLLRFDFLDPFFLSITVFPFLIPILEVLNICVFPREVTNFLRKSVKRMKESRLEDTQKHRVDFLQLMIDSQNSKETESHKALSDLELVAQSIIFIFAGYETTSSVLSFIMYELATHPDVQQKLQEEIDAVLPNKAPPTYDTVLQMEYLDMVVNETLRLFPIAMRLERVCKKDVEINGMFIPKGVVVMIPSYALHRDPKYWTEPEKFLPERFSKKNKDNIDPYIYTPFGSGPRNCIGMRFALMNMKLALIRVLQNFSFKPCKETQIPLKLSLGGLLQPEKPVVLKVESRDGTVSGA", "assay": "Inhibition of human recombinant CYP3A4 at 30 uM after 30 mins", "assay_type": "ADME", "conditions": "recombinant enzyme, 0.5 h"}, "MOLT-4": {"test_system": "MOLT-4", "assay": "Cytotoxicity against human MOLT4 cells […] assessed as growth inhibition after 72 hrs by CCK-8 assay", "assay_type": "functional, cell-based", "conditions": "MOLT-4, 72 h", "procedure,_shortened": "(§2)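 Log-phase human leukemia cells were seeded at about 3000 cells/well and treated 24 h later for 72 h. CCK-8 was then incubated with the cells for 3 h and read as OD450 − OD650. Viability was normalized to vehicle wells and cell-free blanks, and IC50 taken as the mean of three experiments.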"}, "U-937": {"test_system": "U-937", "assay": "Cytotoxicity against human U937 cells […] assessed as growth inhibition after 72 hrs by CCK-8 assay", "assay_type": "functional, cell-based", "conditions": "U-937, 72 h", "procedure,_shortened": "as §2"}, "[10]": {"assay": "Cytotoxicity against mouse BA/F3 cells expressing BCR-ABL H396R mutant assessed as growth inhibition after 72 hrs by CCK-8 assay", "conditions": "BaF3, 72 h"}, "[11]": {"assay": "Cytotoxicity against mouse BA/F3 cells expressing BCR-ABL E359V mutant assessed as growth inhibition after 72 hrs by CCK-8 assay", "conditions": "BaF3, 72 h"}, "[12]": {"assay": "Cytotoxicity against mouse BA/F3 cells expressing BCR-ABL M351T mutant assessed as growth inhibition after 72 hrs by CCK-8 assay", "conditions": "BaF3, 72 h"}, "[13]": {"assay": "Cytotoxicity against mouse BA/F3 cells expressing BCR-ABL F317L mutant assessed as growth inhibition after 72 hrs by CCK-8 assay", "conditions": "BaF3, 72 h"}, "[14]": {"assay": "Cytotoxicity against mouse BA/F3 cells expressing BCR-ABL E255V mutant assessed as growth inhibition after 72 hrs by CCK-8 assay", "conditions": "BaF3, 72 h"}, "[15]": {"assay": "Cytotoxicity against mouse BA/F3 cells expressing BCR-ABL Y253H mutant assessed as growth inhibition after 72 hrs by CCK-8 assay", "conditions": "BaF3, 72 h"}, "[16]": {"target": "Tyrosine-protein kinase receptor Tie-1 (Homo sapiens) (UniProt P35590)", "sequence (P35590 whole entry)": "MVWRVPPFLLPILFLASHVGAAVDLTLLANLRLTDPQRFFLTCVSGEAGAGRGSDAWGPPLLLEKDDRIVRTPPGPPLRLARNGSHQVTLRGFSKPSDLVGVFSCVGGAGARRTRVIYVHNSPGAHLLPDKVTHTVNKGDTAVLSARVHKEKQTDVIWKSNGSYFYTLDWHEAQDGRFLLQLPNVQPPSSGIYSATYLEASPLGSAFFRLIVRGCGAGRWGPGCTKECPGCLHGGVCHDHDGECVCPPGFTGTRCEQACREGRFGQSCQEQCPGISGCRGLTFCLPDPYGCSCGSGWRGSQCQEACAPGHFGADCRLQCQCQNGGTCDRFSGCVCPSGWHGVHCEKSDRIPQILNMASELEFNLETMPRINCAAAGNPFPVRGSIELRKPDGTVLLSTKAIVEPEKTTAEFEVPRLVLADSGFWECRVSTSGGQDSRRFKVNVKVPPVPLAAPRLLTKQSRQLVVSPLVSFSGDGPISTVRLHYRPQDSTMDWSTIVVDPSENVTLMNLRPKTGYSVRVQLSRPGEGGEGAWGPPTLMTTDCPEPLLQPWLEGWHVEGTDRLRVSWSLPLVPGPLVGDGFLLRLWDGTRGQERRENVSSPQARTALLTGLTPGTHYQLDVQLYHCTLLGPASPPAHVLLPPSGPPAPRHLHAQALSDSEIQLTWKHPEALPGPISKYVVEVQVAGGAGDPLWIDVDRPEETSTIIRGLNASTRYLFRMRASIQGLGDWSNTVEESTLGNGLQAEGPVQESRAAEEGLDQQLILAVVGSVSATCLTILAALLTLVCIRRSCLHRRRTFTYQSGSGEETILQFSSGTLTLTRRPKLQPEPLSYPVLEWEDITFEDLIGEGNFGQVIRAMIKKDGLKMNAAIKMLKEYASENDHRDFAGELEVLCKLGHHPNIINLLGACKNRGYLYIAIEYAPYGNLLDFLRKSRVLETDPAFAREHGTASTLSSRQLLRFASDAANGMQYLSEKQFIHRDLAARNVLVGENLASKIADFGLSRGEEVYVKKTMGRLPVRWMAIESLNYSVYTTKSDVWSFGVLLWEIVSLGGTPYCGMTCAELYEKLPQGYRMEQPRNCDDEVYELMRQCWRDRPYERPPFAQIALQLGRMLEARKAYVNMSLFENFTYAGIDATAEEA", "assay": "Binding affinity to TIE1 (unknown origin) at 10 nM after 2 hrs by FRET assay"}, "[17]": {"target": "Proto-oncogene tyrosine-protein kinase receptor Ret (Homo sapiens) (UniProt P07949)", "assay": "Binding affinity to RET (unknown origin) at 10 nM after 2 hrs by FRET assay"}, "[18]": {"target": "Platelet-derived growth factor receptor alpha (Homo sapiens) (UniProt P16234)", "assay": "Binding affinity to PDGFRalpha (unknown origin) at 10 nM after 2 hrs by FRET assay"}, "[19]": {"target": "Epithelial discoidin domain-containing receptor 1 (Homo sapiens) (UniProt Q08345)", "assay": "Binding affinity to DDR1 (unknown origin) at 10 nM after 2 hrs by FRET assay"}, "[20]": {"target": "Fibroblast growth factor receptor (Homo sapiens) (UniProt P22607+P11362+P22455+P21802)", "sequence (P11362 whole entry, looked up)": "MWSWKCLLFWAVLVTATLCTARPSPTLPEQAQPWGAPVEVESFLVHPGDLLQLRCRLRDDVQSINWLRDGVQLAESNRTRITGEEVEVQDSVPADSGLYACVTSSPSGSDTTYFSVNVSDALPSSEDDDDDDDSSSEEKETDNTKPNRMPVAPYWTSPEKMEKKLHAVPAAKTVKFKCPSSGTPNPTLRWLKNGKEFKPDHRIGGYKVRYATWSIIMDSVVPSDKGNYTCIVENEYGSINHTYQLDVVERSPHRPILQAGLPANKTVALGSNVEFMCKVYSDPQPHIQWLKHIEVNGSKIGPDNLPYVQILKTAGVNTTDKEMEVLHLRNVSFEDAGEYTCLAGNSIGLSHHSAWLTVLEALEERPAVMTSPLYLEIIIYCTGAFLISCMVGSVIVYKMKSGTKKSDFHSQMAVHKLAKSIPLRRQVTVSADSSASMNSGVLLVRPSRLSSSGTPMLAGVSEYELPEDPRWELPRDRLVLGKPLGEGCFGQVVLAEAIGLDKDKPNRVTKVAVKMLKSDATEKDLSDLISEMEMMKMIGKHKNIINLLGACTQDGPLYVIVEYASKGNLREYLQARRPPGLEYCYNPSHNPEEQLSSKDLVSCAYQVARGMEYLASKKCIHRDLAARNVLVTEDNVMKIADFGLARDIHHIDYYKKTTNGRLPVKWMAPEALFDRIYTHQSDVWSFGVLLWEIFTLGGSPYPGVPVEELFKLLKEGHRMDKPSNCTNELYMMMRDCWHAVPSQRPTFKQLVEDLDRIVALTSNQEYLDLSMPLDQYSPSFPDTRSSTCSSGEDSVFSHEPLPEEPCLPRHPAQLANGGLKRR", "sequence (P21802 whole entry, looked up)": "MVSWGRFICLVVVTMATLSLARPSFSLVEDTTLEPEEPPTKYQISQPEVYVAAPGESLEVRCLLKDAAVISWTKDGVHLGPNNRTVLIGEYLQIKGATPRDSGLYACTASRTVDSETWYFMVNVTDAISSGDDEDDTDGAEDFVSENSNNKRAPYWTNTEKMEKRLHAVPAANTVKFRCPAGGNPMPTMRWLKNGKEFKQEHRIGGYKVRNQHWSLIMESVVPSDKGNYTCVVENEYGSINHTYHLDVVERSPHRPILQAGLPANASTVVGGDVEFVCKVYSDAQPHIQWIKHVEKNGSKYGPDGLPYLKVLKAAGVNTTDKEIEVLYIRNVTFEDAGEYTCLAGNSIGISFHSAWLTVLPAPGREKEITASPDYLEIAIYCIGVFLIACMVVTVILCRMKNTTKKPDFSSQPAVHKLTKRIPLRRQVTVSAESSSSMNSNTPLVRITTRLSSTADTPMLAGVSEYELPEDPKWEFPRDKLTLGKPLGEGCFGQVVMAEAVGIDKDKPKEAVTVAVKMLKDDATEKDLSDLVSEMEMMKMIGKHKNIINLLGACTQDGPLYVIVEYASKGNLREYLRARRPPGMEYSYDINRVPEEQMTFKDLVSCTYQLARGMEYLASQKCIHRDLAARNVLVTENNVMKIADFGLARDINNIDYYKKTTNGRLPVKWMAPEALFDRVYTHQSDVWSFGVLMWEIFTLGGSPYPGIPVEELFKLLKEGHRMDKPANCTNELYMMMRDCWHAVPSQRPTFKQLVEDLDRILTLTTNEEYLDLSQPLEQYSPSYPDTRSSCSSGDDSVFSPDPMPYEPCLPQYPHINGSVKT", "sequence (P22455 whole entry, looked up)": "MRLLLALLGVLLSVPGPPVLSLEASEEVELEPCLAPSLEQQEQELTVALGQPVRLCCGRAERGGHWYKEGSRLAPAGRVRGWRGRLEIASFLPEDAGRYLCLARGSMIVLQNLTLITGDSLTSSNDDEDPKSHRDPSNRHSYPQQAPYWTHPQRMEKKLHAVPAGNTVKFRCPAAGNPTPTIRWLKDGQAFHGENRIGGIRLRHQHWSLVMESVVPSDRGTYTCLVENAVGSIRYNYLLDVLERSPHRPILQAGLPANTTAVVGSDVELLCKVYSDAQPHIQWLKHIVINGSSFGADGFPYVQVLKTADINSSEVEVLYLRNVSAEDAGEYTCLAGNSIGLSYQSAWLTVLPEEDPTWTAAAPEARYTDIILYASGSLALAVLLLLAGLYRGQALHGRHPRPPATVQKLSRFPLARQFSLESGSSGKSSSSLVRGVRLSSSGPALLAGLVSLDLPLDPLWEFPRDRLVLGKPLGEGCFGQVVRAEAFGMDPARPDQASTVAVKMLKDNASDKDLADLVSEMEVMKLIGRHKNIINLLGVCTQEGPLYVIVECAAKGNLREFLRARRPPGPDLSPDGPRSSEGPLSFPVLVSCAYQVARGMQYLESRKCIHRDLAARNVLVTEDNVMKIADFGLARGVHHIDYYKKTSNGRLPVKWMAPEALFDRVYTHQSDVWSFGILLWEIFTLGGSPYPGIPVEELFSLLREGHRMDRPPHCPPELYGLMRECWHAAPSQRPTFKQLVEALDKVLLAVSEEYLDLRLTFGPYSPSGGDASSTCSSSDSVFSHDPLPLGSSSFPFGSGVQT", "sequence (P22607 whole entry, looked up)": "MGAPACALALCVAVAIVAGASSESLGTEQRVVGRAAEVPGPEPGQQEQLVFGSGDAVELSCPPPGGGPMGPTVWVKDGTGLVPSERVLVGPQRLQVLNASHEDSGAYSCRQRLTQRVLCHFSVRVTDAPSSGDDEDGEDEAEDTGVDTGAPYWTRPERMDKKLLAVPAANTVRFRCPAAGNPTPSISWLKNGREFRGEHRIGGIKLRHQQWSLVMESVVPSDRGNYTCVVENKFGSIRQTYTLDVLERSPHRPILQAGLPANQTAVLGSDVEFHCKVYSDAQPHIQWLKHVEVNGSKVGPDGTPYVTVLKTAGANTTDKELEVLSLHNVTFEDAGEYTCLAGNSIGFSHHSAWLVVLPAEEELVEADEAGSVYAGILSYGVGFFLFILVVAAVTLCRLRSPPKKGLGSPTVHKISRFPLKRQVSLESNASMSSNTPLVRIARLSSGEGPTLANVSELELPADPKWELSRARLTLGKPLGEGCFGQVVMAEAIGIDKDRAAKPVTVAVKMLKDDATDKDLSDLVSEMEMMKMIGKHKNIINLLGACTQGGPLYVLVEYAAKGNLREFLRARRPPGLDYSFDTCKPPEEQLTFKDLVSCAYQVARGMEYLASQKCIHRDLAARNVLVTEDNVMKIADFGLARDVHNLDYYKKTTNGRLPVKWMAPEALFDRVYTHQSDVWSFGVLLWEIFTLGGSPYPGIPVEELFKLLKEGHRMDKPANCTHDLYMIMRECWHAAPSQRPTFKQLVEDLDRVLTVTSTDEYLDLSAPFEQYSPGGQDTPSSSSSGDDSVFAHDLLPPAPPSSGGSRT", "assay": "Binding affinity to FGFR (unknown origin) at 10 nM after 2 hrs by FRET assay", "assay_type": "protein assay"}, "[21]": {"target": "Tyrosine-protein kinase ABL1 (Homo sapiens, UniProt P00519, E255K)", "assay": "Binding affinity to phosphorylated ABL1 E255K mutant (unknown origin) after 1 hr"}, "[22]": {"target": "T1, Tyrosine-protein kinase ABL1 (Homo sapiens, UniProt P00519, T315I)", "assay": "Binding affinity to phosphorylated ABL1 T315I mutant (unknown origin) after 1 hr"}, "[23]": {"target": "Tyrosine-protein kinase ABL1 (Homo sapiens, UniProt P00519, Q252H)", "assay": "Binding affinity to non phosphorylated ABL1 Q252H mutant (unknown origin) after 1 hr"}, "[24]": {"target": "T2, Tyrosine-protein kinase ABL1 (Homo sapiens, UniProt P00519)", "assay": "Binding affinity to phosphorylated wild type ABL1 (unknown origin) after 1 hr"}, "[25]": {"target": "T1, Tyrosine-protein kinase ABL1", "assay_type": "cell-based"}, "[26]": {"target": "T2, Tyrosine-protein kinase ABL1", "assay": "Inhibition of human recombinant wild type ABL1 expressed in insect cells after 30 mins by FRET assay", "assay_type": "cell-based"}, "cells [27]": {"assay": "cells", "conditions": "Mus musculus, BaF3, 72 h"}, "cells [28]": {"assay": "cells", "conditions": "Mus musculus, BaF3, 72 h", "remark": "listed apart in the source"}}, "note": "The source made the active and inactive calls. No cut-off for these calls is given here."}
{"smiles": "Cc1ccc(C(=O)Nc2ccc(CN3CCN(C)CC3)c(C(F)(F)F)c2)cc1C#Cc1cnc2[nH]ncc2c1", "note": "[OLVEREMBATINIB]", "values": [{"measurement": "Survival", "setting": "[1]", "result": 24.6, "unit": "days"}, {"measurement": "Activity", "setting": "BaF3 [2]", "result": "Active"}, {"measurement": "Activity", "setting": "BaF3 [3]", "result": "Active"}, {"measurement": "Activity", "setting": "BaF3 [4]", "result": "Active"}, {"measurement": "Activity", "setting": "KU812", "result": "Active"}, {"measurement": "inhibition in vivo at 1 mg/kg", "setting": "K562 [5]", "result": 68.3, "unit": "%"}, {"measurement": "Activity", "setting": "K562 [6]", "result": "Active"}, {"measurement": "concentration at 12 h", "setting": "[7]", "result": 270, "unit": "nM"}, {"measurement": "Vdss", "setting": "Rattus norvegicus", "result": 53.2, "unit": "L/kg"}, {"measurement": "MRT", "setting": "[8]", "result": 17.9, "unit": "h"}, {"measurement": "Papp B→A", "setting": "[9]", "result": 0.28, "unit": "×10⁻⁶ cm/s"}, {"measurement": "inhibition (INH)", "setting": "Cytochrome P450 3A4", "result": "Not Active"}, {"measurement": "IC50", "setting": "MOLT-4", "result": 26.3, "unit": "nM"}, {"measurement": "IC50", "setting": "U-937", "result": 390, "unit": "nM"}, {"measurement": "IC50", "setting": "[10]", "result": 5.5, "unit": "nM"}, {"measurement": "IC50", "setting": "[11]", "result": 2.3, "unit": "nM"}, {"measurement": "IC50", "setting": "[12]", "result": 0.2, "unit": "nM"}, {"measurement": "IC50", "setting": "[13]", "result": 2.7, "unit": "nM"}, {"measurement": "IC50", "setting": "[14]", "result": 8.1, "unit": "nM"}, {"measurement": "IC50", "setting": "[15]", "result": 3, "unit": "nM"}, {"measurement": "Activity", "setting": "[16]", "result": "inactive"}, {"measurement": "Activity", "setting": "[17]", "result": "inactive"}, {"measurement": "Activity", "setting": "[18]", "result": "inactive"}, {"measurement": "Activity", "setting": "[19]", "result": "inactive"}, {"measurement": "Activity", "setting": "[20]", "result": "inactive"}, {"measurement": "Kd", "setting": "[21]", "result": 0.28, "unit": "nM"}, {"measurement": "Kd", "setting": "[22]", "result": 3.2, "unit": "nM"}, {"measurement": "Kd", "setting": "[23]", "result": 0.46, "unit": "nM"}, {"measurement": "Kd", "setting": "[24]", "result": 0.34, "unit": "nM"}, {"measurement": "IC50", "setting": "[25]", "result": 0.68, "unit": "nM"}, {"measurement": "IC50", "setting": "[26]", "result": 0.34, "unit": "nM"}, {"measurement": "IC50", "setting": "cells [27]", "result": 6, "unit": "nM"}, {"measurement": "IC50", "setting": "cells [28]", "result": 6, "unit": "nM"}]}
